Source: PubChem
An excerpt weighted towards active compounds, which were near 4% of everything screened.
E-sel inducer – induces E-selectin expression in human endothelial cells | P16581 | HUVEC E-selectin immunofluorescence imaging; normalized: neutral wells 0, TNF-alpha wells 100 | activation, % at 7.58 µM | actives 0.37% (n = 260,000) | AID 686992;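 active = mean E-selectin-positive cell signal at least 10% of the positive control, reached in at least 60% of replicates, without over 20% cell loss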
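Read-out: % PE-positive cells | Test system: HUVEC | Doses: One compound dose added by pin transfer | Buffer or medium: EGM-2 over gelatin coat | Signal: Immunofluorescence imaging | Benchmarks: TNF-alpha, DMSO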
Statin myotox sup – suppressors of simvastatin-induced myotoxicity in C2C12 myotubes. ATP luminescence, 48 h; scaled: DMSO 0, geranylgeraniol control 100. rescue of ATP level, % at 7.49 µM. actives 0.78% (n = 330,000). AID 602340;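 active = mean ATP rescue above about 67%, or every replicate alone reaching that limit, limit read from the data, passing the limit was not always enough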;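 also: myotubes were challenged with 10 µM simvastatin during compound exposure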
rRNA inh HTS – selective bacterial rRNA inhibition in E. coli; E. coli WT GFP vs humanized-ribosome RFP mutants, fluorescence, 24 h; stronger effect = lower value; DMSO median 0, no signal -100; GFP signal change (wild-type ribosome), % (concentration not given with the values); actives 1.6% (n = 350,000);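 active = significant combined selectivity score with lowered wild-type GFP, culture density cut under 30%, mutant RFP and density less affected; inactive = any of these conditions unmet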
FGF22 binding – FGF22 (human) thermal shift binding. Q9HCT0. recombinant FGF22 thermal shift, SYPRO orange fluorescence; percent of sucrose octasulfate shift, DMSO zero. activity (Tm shift, normalised), % at 9.99 µM. actives 1.5% (n = 340,000). AID 651658;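 active = mean Tm shift, scaled 0 neutral to 100 positive control, at about 1.3% or above, every replicate too, limit read from the data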
Target sequence (Q9HCT0 whole entry, looked up): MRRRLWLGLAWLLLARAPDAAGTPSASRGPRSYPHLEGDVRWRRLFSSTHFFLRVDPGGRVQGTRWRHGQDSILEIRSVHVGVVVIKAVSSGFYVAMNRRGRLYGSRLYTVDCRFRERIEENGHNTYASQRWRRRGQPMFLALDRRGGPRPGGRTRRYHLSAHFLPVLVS
FN deposition inh – fibronectin deposition inhibition. AH1F fibroblasts, Alexa488-fibronectin deposition fluorescence, overnight. actives 0.086% (n = 350,000). inhibition, % at 12.6 µM;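 active = mean inhibition across replicates of 30% or more, regardless of how many single replicates reach that level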
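Assay system: AH1F fibroblast monolayer, labelled fibronectin deposition. Amount: 10000 cells per well. Also added: labelled fibronectin 24 nM. Compound: single-point pinned compound. Incubation: cell attachment 1 h, compound and FN exposure overnight. Detection: fluorescence after three HBSS washes, excitation 485 nm, emission 525 nm. Read-out: inhibition of fibronectin deposition signal.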
SIRT5 inh – blocks human SIRT5 desuccinylation of peptide. inhibition, % at 15 µM. Q9NXA8. AID 652115. actives 1.1% (n = 330,000). Purified SirT5, succinyl-peptide AMC, trypsin-coupled fluorescence; in the data active = inhibition above about 15%
Target sequence (Q9NXA8 whole entry, looked up): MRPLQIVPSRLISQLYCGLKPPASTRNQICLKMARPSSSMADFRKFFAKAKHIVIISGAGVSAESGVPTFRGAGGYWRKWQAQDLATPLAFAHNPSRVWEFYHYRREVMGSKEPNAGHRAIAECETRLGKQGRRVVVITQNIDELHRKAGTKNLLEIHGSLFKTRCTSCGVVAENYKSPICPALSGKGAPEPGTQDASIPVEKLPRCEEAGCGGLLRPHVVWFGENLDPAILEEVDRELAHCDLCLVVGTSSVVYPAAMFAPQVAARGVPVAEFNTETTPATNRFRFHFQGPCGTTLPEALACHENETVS
A number is an active result; – = inactive; · = no result shown.

SMILES | E-sel inducer | Statin myotox sup | rRNA inh HTS | FGF22 binding | FN deposition inh | SIRT5 inh
Cc1ccc(NC(N)=S)cc1C | – | – | – | – | – | –
COc1ccc(C)cc1NC(=O)NNC(=O)C1CCC(C(C)(C)C)CC1 (centres undefined) | – | – | -17.2 | – | – | –
COCCSc1ccccc1C(=O)N1CCc2ccccc2C1 | · | – | – | 43 | – | –
O=C(COc1ccccc1Br)Nc1ccccc1C(F)(F)F | – | – | – | 43 | – | –
COCCN(C[C@H]1N[C@H](CO)[C@@H]1c1ccc(-c2cccc(C#N)c2)cc1)C(C)=O | – | · | – | · | – | –
O=C(c1ccc2c(c1)CCN2S(=O)(=O)c1ccccc1)N1CCN(c2ccc(F)cc2)CC1 | · | – | – | – | – | –
Cc1cccc(-n2c(O)c(C=NC3CCS(=O)(=O)C3)c3ccccc3c2=O)c1 (centres undefined) | · | 138 | · | · | · | ·
COc1cccc(CNC(=O)C[C@H]2CC[C@@H]3[C@@H](COc4ccc(NC(=O)c5cccs5)cc4C(=O)N3C)O2)c1 | – | – | – | – | – | 25
O=C(NCCNC(=O)Oc1cccc2ccccc12)Oc1cccc2ccccc12 | – | – | – | – | – | 26
Cc1ccc(CNc2nc(N)c([N+](=O)[O-])c(Nc3ccc(F)cc3)n2)cc1 | – | 123 | · | · | – | ·
COc1ccc(Oc2nc(-c3ccccn3)ncc2OC)cc1 | · | · | -27.9 | – | · | –
COCC(=O)N1C[C@H]2CON(C)[C@H]2C[C@H]1c1cccc(-c2ccccc2OC)c1 | – | – | – | – | · | –
CC(=O)N1CC2(C1)[C@H](c1ccc(-c3ccc(C#N)cc3)cc1)[C@H](CO)N2C(=O)C1CC1 | – | · | – | – | · | –
CSCCC(NC(=O)c1ccccc1Cl)C(=O)NNC(=O)c1csc(N2CCOCC2)n1 (centres undefined) | – | – | – | – | – | –
CCOc1cc(CN2CCN(CCc3ccccc3)C(CCO)C2)ccc1OC (centres undefined) | · | · | – | – | · | –
C[C@@H]1CN([C@@H](C)CO)C(=O)Cc2cc(NS(=O)(=O)c3ccccc3)ccc2O[C@H]1CN(C)C(=O)Nc1ccc(C(F)(F)F)cc1 | – | – | – | – | · | –
CCOc1ncccc1C(=O)NCc1cccc(OC)c1 | · | – | · | · | – | ·
COc1ccc(S(=O)(=O)Nc2ccc3c(c2)C(=O)N([C@H](C)CO)C[C@@H](C)[C@H](CN(C)Cc2ccc(Cl)c(Cl)c2)OCCCC[C@@H](C)O3)cc1 | – | – | – | – | · | ·
O=C(C[C@H]1CC[C@@H]2[C@H](COC[C@H](O)CN2S(=O)(=O)c2cccc(F)c2)O1)Nc1ccc(-c2ccccc2)cc1 | – | – | – | – | – | –
O=C(CCS(=O)(=O)c1ccccc1)NC1CCCCC1 | – | · | – | – | – | –
O=C(NNS(=O)(=O)c1ccc(Br)cc1)c1ccccc1-n1cccc1 | – | – | – | – | – | –
Cc1cccc(NC(=S)NC23CN4CN(CN(C4)C2)C3)c1C | · | · | – | 44 | – | –
N#Cc1cc(-c2ccccc2)nnc1Sc1ccc(Cl)cc1 | · | 112.5 | · | · | · | ·
C[C@@H]1CN([C@H](C)CO)C(=O)c2cc(NS(=O)(=O)c3cn(C)cn3)ccc2O[C@H]1CN(C)C(=O)Nc1ccc2c(c1)OCO2 | 255.3 | – | – | – | · | –
COc1ccc(CN2CN(S(=O)(=O)c3ccccc3)c3nc4ccccc4nc32)cc1 | – | · | -25 | – | – | –
SMILES | E-sel inducer | Statin myotox sup | rRNA inh HTS | FGF22 binding | FN deposition inh | SIRT5 inh
C[C@H]1CN([C@@H](C)CO)C(=O)CCCn2cc(nn2)CO[C@@H]1CN(C)Cc1ccc2c(c1)OCCO2 | – | – | – | – | – | –
CCc1cc2c(N3CCN(C(=O)c4ccco4)CC3)ncnc2s1 | – | – | -30.0 | – | – | –
COc1cccc(CNS(=O)(=O)c2cc(Br)ccc2Br)c1 | – | – | – | – | – | –
COc1ccc(Cl)cc1NC(=O)COC(C)=O | · | · | – | – | – | –
COc1cc(NC(=O)CSCc2ccc(Cl)cc2Cl)c(C(=O)O)cc1OC | · | – | -20.4 | – | – | –
COc1cc(CCC(=O)OCC(=O)Nc2c(F)cccc2F)cc(OC)c1OC | · | – | · | – | – | –
CCOC(=O)C1=C(C)Nc2ccccc2N=C1NC(=O)/C=C/c1ccc(OC)cc1OC | · | · | – | 43.5 | · | –
COc1ccccc1-c1ccc2c(c1)O[C@H](CN(C)S(=O)(=O)c1ccc(F)cc1)[C@@H](C)CN([C@H](C)CO)S2(=O)=O | – | – | – | · | · | ·
Cc1ccc2nc(COc3ccc(Cl)cc3)cc(=O)n2c1 | – | · | – | 43 | – | –
O=C(C[C@H]1C[C@@H]2c3cc(NC(=O)NC4CCCCC4)ccc3O[C@@H]2[C@@H](CO)O1)NC1CCCC1 | – | · | – | · | – | –
O=C(O)CC1=C(Nc2ccccc2)C(=O)N(c2ccccc2)C1c1ccc(Br)cc1 (centres undefined) | · | · | – | 43.3 | – | 17.0
O=S(=O)(N[C@@H]1CC[C@@H](CCn2cc(-c3cccnc3)nn2)O[C@H]1CO)c1ccccc1 | – | – | – | – | · | 16
O=C(CSC1=NS(=O)(=O)c2cc(F)ccc2N1)Nc1ccc(F)cc1 | – | – | – | 1.7 | · | –
O=C(Nc1ccc([N+](=O)[O-])cc1)N1CCCCCC1 | – | – | – | – | – | –
COCCNC(=O)C[C@H]1CC[C@H]2[C@H](COc3ccc(NC(=O)Nc4ccccc4)cc3C(=O)N2C)O1 | – | – | – | – | – | –
CCOC(=O)c1cnc(-n2nc(C)cc2C)nc1NC1CCCC1 | – | · | -49 | – | – | –
CC1CCC/C(=C\Nc2ccc(C(=O)O)c(O)c2)C1=O (centres undefined) | – | · | – | – | – | 29.4
CC(C)NC(=O)N(C)C[C@H]1Oc2ccc(NC(=O)Nc3cccc4ccccc34)cc2CC(=O)N([C@@H](C)CO)C[C@H]1C | – | – | – | – | · | –
COc1ccc(Cc2nnc(NC(=O)C3CCCO3)s2)cc1 (centres undefined) | · | – | · | · | – | ·
COc1ccc(-n2cnc3cc(NCc4cccs4)ccc32)cc1 | · | 127 | · | · | · | ·
CCOc1ccccc1C(=O)N/N=C/c1c[nH]c2ccccc12 | · | – | – | – | – | –
Cc1ccc(S(=O)(=O)Nc2ccc3c(c2)CC(=O)N([C@H](C)CO)C[C@@H](C)[C@@H](CN(C)Cc2ccncc2)O3)cc1 | – | – | – | – | · | –
O=C1CSC(c2cccc([N+](=O)[O-])c2)N1c1ccc(O)cc1 (centres undefined) | · | – | – | – | – | –
Cc1cccc2c1cnn2C(=O)Nc1ccc(Br)cc1F | – | 99 | – | – | – | –
CCC(=O)N1CC2(C1)[C@@H](c1ccc(-c3cccc(C)c3)cc1)[C@@H](CO)N2S(C)(=O)=O | – | · | – | – | – | –
